In publication PMC12125705 (Journal of medicinal chemistry, 2017):
pIC50: −log10 of the molar value. Values after ≈ are worked out from the molar mass of the structure shown. Values belong to the molecule of their own block, whether it stands above or below them.

Key:
[1] = system: A. baumanni 19606; assay: MIC by microbroth dilution; type: cell-based, Acinetobacter baumanni; conditions: Acinetobacter, 19606, 24 h, read-out: MIC A. baumanni 19606
Outline: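 CLSI microbroth dilution in Mueller-Hinton broth. Strains were grown at 37 °C with shaking to log phase, pelleted, and resuspended in 0.85% saline to OD625 0.1. Final inoculum 5 × 10^5 CFU/mL in 96-well plates, tested in triplicate, incubated 24 h at 37 °C. Growth was read as OD at 625 nm.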

[2] = Cytotoxicity; type: cell-based, human; conditions: human, DU-145 prostate cancer cells
Outline: (§1)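 Cells grown per ATCC protocols, trypsin-EDTA harvested, trypan-blue counted, seeded at […] cells/well, and allowed to recover 24 h (37 °C, 5% CO2). They were then treated in triplicate at final 20, 10, 5, 2.5, 1.25, 0.625 and 0.0625 μM for 48 h. Fixed with cold TCA (16% final, 4 °C, 1 h), stained 15 min with SRB in 1% acetic acid, dye dissolved in 10 mM Tris base, A560 read. IC50 derived from absorbance; study done in duplicate.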

[3] = system: Gram-positive bacterial strains; assay: MIC by microbroth dilution, summary over strains in text; type: cell-based; conditions: Shigella flexneri, read-out: MIC values against most Gram-positive strains
[4] = biological target: RNA topoisomerase activity of E. coli topoisomerase I (EcoTop1) (Escherichia coli, UniProt P06612); assay: RNA topoisomerase inhibition assay; type: biochemical; conditions: 10 nM EcoTop1; for effect on the RNA topoisomerase activity of EcoTop1: even at 80 μM concentrations; for concentration at which RNA topoisomerase activity is inhibited: concentration-dependent, 2.5–40 μM tested; for inhibitory effect on the RNA topoisomerase activity of EcoTop1: at concentrations up to 50 μM
[5] = Cytotoxicity; type: cell-based; conditions: human, PCS 201-010 normal dermal fibroblast cells
Outline: as §1

[6] = system: human prostate cancer cell line DU-145; assay: Cytotoxicity; type: cell-based; conditions: 48 h treatment, SRB
Outline: as §1

[7] = system: E. coli K12; conditions: compounds 1–4 reproduced; ref [35]; cited from earlier work
[8] = system: S. aureus 29213; conditions: compounds 1–4 reproduced; ref [35]; cited from earlier work
[9] = biological target: T1, human DNA topoisomerase I (Homo sapiens, UniProt P11387); conditions: read-out: IC50 hTopoI, values reproduced, ref [35]; cited from earlier work
T1 sequence (P11387 1-765): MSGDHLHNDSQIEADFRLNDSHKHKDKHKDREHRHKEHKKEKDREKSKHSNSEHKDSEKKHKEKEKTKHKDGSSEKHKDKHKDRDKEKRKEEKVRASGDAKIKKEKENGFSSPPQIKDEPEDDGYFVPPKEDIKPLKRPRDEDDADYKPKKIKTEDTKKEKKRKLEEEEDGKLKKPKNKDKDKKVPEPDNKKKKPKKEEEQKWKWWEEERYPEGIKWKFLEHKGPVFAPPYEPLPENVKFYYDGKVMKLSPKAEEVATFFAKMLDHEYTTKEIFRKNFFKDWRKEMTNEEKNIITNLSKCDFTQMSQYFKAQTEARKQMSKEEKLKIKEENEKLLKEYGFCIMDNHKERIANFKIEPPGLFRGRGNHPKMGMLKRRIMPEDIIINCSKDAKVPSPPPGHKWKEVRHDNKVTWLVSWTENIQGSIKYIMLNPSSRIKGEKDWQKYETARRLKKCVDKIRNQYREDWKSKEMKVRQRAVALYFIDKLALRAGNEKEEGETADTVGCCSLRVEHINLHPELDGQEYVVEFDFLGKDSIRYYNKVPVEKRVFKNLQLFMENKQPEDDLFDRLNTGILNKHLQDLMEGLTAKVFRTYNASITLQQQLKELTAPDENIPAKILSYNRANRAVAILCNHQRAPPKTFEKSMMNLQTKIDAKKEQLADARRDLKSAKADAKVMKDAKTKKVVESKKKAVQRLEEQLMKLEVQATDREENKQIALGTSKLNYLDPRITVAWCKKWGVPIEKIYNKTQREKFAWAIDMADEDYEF

[10] = system: S. aureus 33591; conditions: compounds 1–4 reproduced; ref [35]; cited from earlier work
[11] = system: E. coli 25922; conditions: compounds 1–4 reproduced; ref [35]; cited from earlier work
[12] = system: E. faecalis 29212; conditions: compounds 1–4 reproduced; ref [35]; cited from earlier work
[13] = biological target: E. coli DNA topoisomerase I (Escherichia coli, UniProt P06612); type: biochemical; conditions: at 50 μM
E. coli DNA topoisomerase I, sequence (P06612 whole entry): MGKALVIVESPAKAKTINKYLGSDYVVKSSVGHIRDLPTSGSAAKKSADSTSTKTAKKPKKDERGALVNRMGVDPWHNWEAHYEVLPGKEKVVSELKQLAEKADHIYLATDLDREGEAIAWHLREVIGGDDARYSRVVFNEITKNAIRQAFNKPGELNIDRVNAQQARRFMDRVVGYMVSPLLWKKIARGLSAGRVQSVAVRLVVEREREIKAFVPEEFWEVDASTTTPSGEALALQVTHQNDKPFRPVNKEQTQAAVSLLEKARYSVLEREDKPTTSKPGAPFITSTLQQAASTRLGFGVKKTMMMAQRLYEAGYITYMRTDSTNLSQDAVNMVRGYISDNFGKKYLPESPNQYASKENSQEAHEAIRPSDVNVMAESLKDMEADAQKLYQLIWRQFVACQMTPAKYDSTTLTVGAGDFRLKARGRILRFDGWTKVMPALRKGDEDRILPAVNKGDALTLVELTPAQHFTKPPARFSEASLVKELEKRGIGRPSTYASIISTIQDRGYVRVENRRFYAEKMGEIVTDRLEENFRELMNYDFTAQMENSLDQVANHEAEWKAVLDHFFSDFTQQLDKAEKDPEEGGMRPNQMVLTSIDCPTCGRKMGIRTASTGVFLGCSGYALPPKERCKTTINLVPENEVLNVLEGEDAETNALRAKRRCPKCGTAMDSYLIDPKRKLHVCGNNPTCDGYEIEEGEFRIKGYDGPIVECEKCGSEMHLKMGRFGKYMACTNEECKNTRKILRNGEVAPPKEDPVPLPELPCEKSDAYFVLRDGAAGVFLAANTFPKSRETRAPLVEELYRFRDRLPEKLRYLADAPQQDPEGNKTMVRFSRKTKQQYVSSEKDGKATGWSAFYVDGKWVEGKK

RNA topoisomerase activity of E. coli topoisomerase I (EcoTop1), sequence (P06612 whole entry): as above

MIC [1]: > 32 µg/mL
SMILES: C#Cc1ccc(-c2cn(CCOc3ccc(-c4nc5ccc(N6CCN(C)CC6)cc5[nH]4)cc3)nn2)cc1 [Compound 21, 2-(4-(2-(4-(4-Ethynylphenyl)-1H-1,2,3-triazol-1-yl)ethoxy)-phenyl)-6-(4-methylpiperazin-1-yl)-1H-benzo[d]imidazole]

SMILES: CN1CCN(c2ccc3nc(-c4ccc5nc(-c6ccc(O)cc6)[nH]c5c4)[nH]c3c2)CC1.Cl.Cl.Cl [Hoechst 33258, reference compound]
IC50 at 48 h [2]: > 10 µM
MIC [3]: 0.3 to 4 µg/mL

SMILES: CCOc1ccc2nc3cc(N)ccc3c(N)c2c1 [ethacridine, reference compound]
effect on the RNA topoisomerase activity of EcoTop1 [4]: do not have any effect

SMILES: C#CCOCCCCCCCCCCCCOc1ccc(-c2nc3ccc(-c4nc5ccc(N6CCN(C)CC6)cc5[nH]4)cc3[nH]2)cc1 [Compound 8, 6-(4-Methylpiperazin-1-yl)-2′-(4-(12-(prop-2-ynyloxy)dodecyloxy)phenyl)-1H,3′H-2,5′-bibenzo[d]imidazole]
IC50 at 48 h [5]: > 10 µM
IC50 at 48 h [2]: > 10 µM
concentration at which RNA topoisomerase activity is inhibited [4]: about 10 μM

SMILES: C#CCOCCCCOc1ccc(-c2nc3ccc(-c4nc5ccc(N6CCN(C)CC6)cc5[nH]4)cc3[nH]2)cc1 [Compound 4]
cytotoxicity to DU-145 compared with Hoechst 33258 [6]: more cytotoxic
MIC [3]: 0.3 to 4 µg/mL (≈ 0.561 to 7.48 µM)
MIC E. coli K12 [7]: 8 to 16 µg/mL
MIC S. aureus 29213 [8]: 2 to 4 µg/mL
pIC50 [9]: < 4.30
MIC S. aureus 33591 [10]: 2 to 4 µg/mL
inhibitory effect on the RNA topoisomerase activity of EcoTop1 [4]: no discernible inhibitory effect
MIC E. coli 25922 [11]: 8 to 16 µg/mL

MIC [1]: 16 to 32 µg/mL (≈ 76.1 to 152 µM)
SMILES: Oc1ccc(-c2nc3ccccc3[nH]2)cc1 [Compound 13, 4-(1H-Benzo[d]imidazol-2-yl)phenol]

SMILES: C#CCOc1ccc(-c2nc3ccc(-c4nc5ccc(N6CCN(C)CC6)cc5[nH]4)cc3[nH]2)cc1 [Compound 1]
MIC E. faecalis 29212 [12]: 16 to 32 µg/mL
cytotoxicity to DU-145 compared with Hoechst 33258 [6]: more cytotoxic
MIC [3]: 0.3 to 4 µg/mL (≈ 0.649 to 8.65 µM)
MIC S. aureus 29213 [8]: 2 to 4 µg/mL
MIC S. aureus 33591 [10]: 2 to 4 µg/mL
inhibitory effect on the RNA topoisomerase activity of EcoTop1 [4]: no discernible inhibitory effect

SMILES: CCOc1ccc(-c2nc3cc(-c4nc5cc(N6CCN(C)CC6)ccc5[nH]4)ccc3[nH]2)cc1 [Hoechst 33342, reference compound]
MIC [3]: 0.3 to 4 µg/mL (≈ 0.663 to 8.84 µM)
effect on the RNA topoisomerase activity of EcoTop1 [4]: do not have any effect

SMILES: C#CCOCCCCCCCCCCOc1ccc(-c2nc3ccc(-c4nc5ccc(N6CCN(C)CC6)cc5[nH]4)cc3[nH]2)cc1 [Compound 7, 6-(4-Methylpiperazin-1-yl)-2′-(4-(10-(prop-2-ynyloxy)decyloxy)phenyl)-1H,3′H-2,5′-bibenzo[d]imidazole]
MIC [1]: > 32 µg/mL
IC50 at 48 h [2]: > 10 µM
concentration at which RNA topoisomerase activity is inhibited [4]: about 10 μM

SMILES: C#CCCCCCCCCCOc1ccc(-c2nc3ccc(-c4nc5ccc(N6CCN(C)CC6)cc5[nH]4)cc3[nH]2)cc1 [Compound 3]
MIC E. faecalis 29212 [12]: 16 to 32 µg/mL
IC50 at 48 h [2]: > 10 µM
MIC E. coli K12 [7]: 8 to 16 µg/mL
pIC50 [9]: < 4.30
concentration at which RNA topoisomerase activity is inhibited [4]: about 10 μM

SMILES: C#CCOCCCCCCOc1ccc(-c2nc3ccc(-c4nc5ccc(N6CCN(C)CC6)cc5[nH]4)cc3[nH]2)cc1 [Compound 5, 6-(4-Methylpiperazin-1-yl)-2′-(4-(6-(prop-2-ynyloxy)-hexyloxy)phenyl)-1H,3′H-2,5′-bibenzo[d]imidazole]
MIC [1]: > 32 µg/mL
cytotoxicity to DU-145 compared with Hoechst 33258 [6]: more cytotoxic
inhibitory effect on the RNA topoisomerase activity of EcoTop1 [4]: no discernible inhibitory effect

MIC [1]: > 32 µg/mL
SMILES: CN1CCN(c2ccc3nc(-c4ccc(OCCCNC(=O)OC(C)(C)C)cc4)[nH]c3c2)CC1 [Compound 15, tert-Butyl 3-(4-(6-(4-Methylpiperazin-1-yl)-1H-benzo[d]imidazol-2-yl)phenoxy)propylcarbamate]

MIC [1]: > 32 µg/mL
SMILES: CN1CCN(c2ccc3nc(-c4ccc(OCc5cn(CCN=[N+]=[N-])nn5)cc4)[nH]c3c2)CC1 [Compound 19, 2-(4-((1-(2-Azidoethyl)-1H-1,2,3-triazol-4-yl)methoxy)-phenyl)-6-(4-methylpiperazin-1-yl)-1H-benzo[d]imidazole]

SMILES: C#CCCCCOc1ccc(-c2nc3ccc(-c4nc5ccc(N6CCN(C)CC6)cc5[nH]4)cc3[nH]2)cc1 [Compound 2]
cytotoxicity to DU-145 compared with Hoechst 33258 [6]: more cytotoxic
MIC [3]: 0.3 to 4 µg/mL (≈ 0.594 to 7.93 µM)
MIC E. coli K12 [7]: 8 to 16 µg/mL
MIC S. aureus 29213 [8]: 2 to 4 µg/mL
pIC50 [9]: < 4.30
MIC S. aureus 33591 [10]: 2 to 4 µg/mL
inhibitory effect on the RNA topoisomerase activity of EcoTop1 [4]: no discernible inhibitory effect
MIC E. coli 25922 [11]: 8 to 16 µg/mL

SMILES: C#CCOCCCCCCCCOc1ccc(-c2nc3ccc(-c4nc5ccc(N6CCN(C)CC6)cc5[nH]4)cc3[nH]2)cc1 [Compound 6, 6-(4-Methylpiperazin-1-yl)-2′-(4-(8-(prop-2-ynyloxy)octyloxy)phenyl)-1H,3′H-2,5′-bibenzo[d]imidazole]
cytotoxicity to DU-145 compared with Hoechst 33258 [6]: more cytotoxic
concentration at which RNA topoisomerase activity is inhibited [4]: about 10 μM

SMILES: CN1CCN(c2ccc3nc(-c4ccc(OCc5cn(CCCCN=[N+]=[N-])nn5)cc4)[nH]c3c2)CC1 [Compound 20]
inhibitory effect on the RNA topoisomerase activity of EcoTop1 [4]: no discernible inhibitory effect

SMILES: C#CCOCCOCCOCCOCCOCCOCCOc1ccc(-c2nc3ccc(-c4nc5ccc(N6CCN(C)CC6)cc5[nH]4)cc3[nH]2)cc1 [Compound 9, 2′-(4-(3,6,9,12,15,18-Hexaoxahenicos-20-ynyloxy)phenyl)-6-(4-methylpiperazin-1-yl)-1H,3′H-2,5′-bibenzo[d]imidazole]
MIC [1]: > 32 µg/mL
IC50 at 48 h [2]: > 10 µM
inhibition of the activity of E. coli DNA topoisomerase I [13]: did not significantly inhibit
inhibitory effect on the RNA topoisomerase activity of EcoTop1 [4]: no discernible inhibitory effect
